Columns and labels:
Assay type in all cases: functional, cell-based
[1] = system: A2780; assay: Cytotoxicity against human A2780 cells assessed as cell survival after 96 hrs by sulforhodamine B assay; conditions: A2780, 96 h
Outline: (§1)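 Cells in exponential growth were seeded at densities that avoided confluence and, after 24 h, exposed to serial compound dilutions (0-30 μM, DMSO ≤0.5% final) for 96 h. Cells were then fixed with 10% TCA at 4 °C, washed with water, and stained with 0.4% SRB for about 20 min. Excess dye was removed with 1% acetic acid, bound dye was taken up in 10 mM Tris base, and absorbance was read at 570 nm.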

[2] = system: 8505C; assay: Cytotoxicity against human 8505C cells assessed as cell survival after 96 hrs by sulforhodamine B assay; outline: as §1
[3] = Cytotoxicity against human 518A2 cells assessed as cell survival after 96 hrs by sulforhodamine B assay; conditions: 518A2, 96 h; outline: as §1
[4] = system: HT-29; assay: Cytotoxicity against human HT-29 cells assessed as cell survival after 96 hrs by sulforhodamine B assay; conditions: HT-29, 96 h; outline: as §1
[5] = system: A549; assay: Cytotoxicity against human A549 cells assessed as cell survival after 96 hrs by sulforhodamine B assay; conditions: A549, 96 h; outline: as §1
[6] = system: MCF7; assay: Cytotoxicity against human MCF7 cells assessed as cell survival after 96 hrs by sulforhodamine B assay; conditions: MCF7, 96 h; outline: as §1

| Compound | EC50 [1] [µM] | EC50 [2] [µM] | EC50 [3] [µM] | EC50 [4] [µM] | EC50 [5] [µM] | EC50 [6] [µM] |
| --- | --- | --- | --- | --- | --- | --- |
| CC1(C)CC[C@]2(C(=O)OCc3c(Cl)cccc3Cl)CC[C@]3(C)C(=CC[C@@H]4[C@@]5(C)CC[C@H](O)[C@@](C)(CO)[C@@H]5CC[C@]43C)[C@@H]2C1 | 14.4 | 9.4 | 9.2 | 13.3 | 12.9 | 12.7 |
| CC1(C)CC[C@]2(C(=O)OCc3cccc(Br)c3)CC[C@]3(C)C(=CC[C@@H]4[C@@]5(C)CC[C@H](O)[C@@](C)(CO)[C@@H]5CC[C@]43C)[C@@H]2C1 | 14.6 | 13.7 | 13.8 | 15.3 | 14.2 | 14.2 |
| CC1(C)CC[C@]2(C(=O)OCc3ccccc3F)CC[C@]3(C)C(=CC[C@@H]4[C@@]5(C)CC[C@H](O)[C@@](C)(CO)[C@@H]5CC[C@]43C)[C@@H]2C1 | 13.4 | 11.2 | 10 | 13.2 | 13.2 | 12.5 |
| CC1(C)CC[C@]2(C(=O)OCc3c(F)c(F)c(F)c(F)c3F)CC[C@]3(C)C(=CC[C@@H]4[C@@]5(C)CC[C@H](O)[C@@](C)(CO)[C@@H]5CC[C@]43C)[C@@H]2C1 | 13.1 | 14.1 | 12.9 | 16.1 | 14.8 | 16.5 |
| C#CCOC(=O)[C@]12CCC(C)(C)C[C@H]1C1=CC[C@@H]3[C@@]4(C)CC[C@H](O)[C@@](C)(CO)[C@@H]4CC[C@@]3(C)[C@]1(C)CC2 | 17 | 13.2 | 12.4 | 17.7 | 15.9 | 15.4 |
| Cc1ccccc1COC(=O)[C@]12CCC(C)(C)C[C@H]1C1=CC[C@@H]3[C@@]4(C)CC[C@H](O)[C@@](C)(CO)[C@@H]4CC[C@@]3(C)[C@]1(C)CC2 | 12.9 | 8.4 | 9 | 13.2 | 12.6 | 11.3 |
| CC1(C)CC[C@]2(C(=O)O)CC[C@]3(C)C(=CC[C@@H]4[C@@]5(C)CC[C@H](O)[C@@](C)(CO)[C@@H]5CC[C@]43C)[C@@H]2C1 [HEDERAGENIN] | 19.9 | 38 | 34.9 | 50 | 29 | 25.7 |
| CC1(C)CC[C@]2(C(=O)OCc3cccc(Cl)c3)CC[C@]3(C)C(=CC[C@@H]4[C@@]5(C)CC[C@H](O)[C@@](C)(CO)[C@@H]5CC[C@]43C)[C@@H]2C1 | 13.8 | 11.9 | 11.7 | 14.8 | 13 | 13 |
| CC1(C)CC[C@]2(C(=O)OCc3ccc(Br)cc3)CC[C@]3(C)C(=CC[C@@H]4[C@@]5(C)CC[C@H](O)[C@@](C)(CO)[C@@H]5CC[C@]43C)[C@@H]2C1 | 13.2 | 8.6 | 11.6 | 13.7 | 13.5 | 13.5 |
| CC1(C)CC[C@]2(C(=O)OCc3cccc([N+](=O)[O-])c3)CC[C@]3(C)C(=CC[C@@H]4[C@@]5(C)CC[C@H](O)[C@@](C)(CO)[C@@H]5CC[C@]43C)[C@@H]2C1 | 11.9 | 6.6 | 8.1 | 12 | 8.1 | 8.3 |
| CC1(C)CC[C@]2(C(=O)OCc3ccc(F)cc3)CC[C@]3(C)C(=CC[C@@H]4[C@@]5(C)CC[C@H](O)[C@@](C)(CO)[C@@H]5CC[C@]43C)[C@@H]2C1 | 11.4 | 6.7 | 10.2 | 11.3 | 8.5 | 9.2 |
| Cc1cccc(COC(=O)[C@]23CCC(C)(C)C[C@H]2C2=CC[C@@H]4[C@@]5(C)CC[C@H](O)[C@@](C)(CO)[C@@H]5CC[C@@]4(C)[C@]2(C)CC3)c1 | 13.7 | 9.7 | 10.9 | 14.4 | 13.5 | 13.5 |
| Cc1ccc(COC(=O)[C@]23CCC(C)(C)C[C@H]2C2=CC[C@@H]4[C@@]5(C)CC[C@H](O)[C@@](C)(CO)[C@@H]5CC[C@@]4(C)[C@]2(C)CC3)cc1 | 14.7 | 8.8 | 11.8 | 14.8 | 13.7 | 13.7 |
| CC1(C)CC[C@]2(C(=O)OCc3ccccc3Cl)CC[C@]3(C)C(=CC[C@@H]4[C@@]5(C)CC[C@H](O)[C@@](C)(CO)[C@@H]5CC[C@]43C)[C@@H]2C1 | 13.6 | 9.5 | 11.7 | 13.5 | 13.6 | 12.7 |
| CC1(C)CC[C@]2(C(=O)OCc3ccccc3)CC[C@]3(C)C(=CC[C@@H]4[C@@]5(C)CC[C@H](O)[C@@](C)(CO)[C@@H]5CC[C@]43C)[C@@H]2C1 | 9.7 | 7.6 | 7.8 | 9.5 | 7 | 7.9 |
| CC1(C)CC[C@]2(C(=O)NCc3ccccc3)CC[C@]3(C)C(=CC[C@@H]4[C@@]5(C)CC[C@H](O)[C@@](C)(CO)[C@@H]5CC[C@]43C)[C@@H]2C1 | 11.4 | 13.5 | 13.7 | 15.1 | 15.7 | 14.6 |
| CC1(C)CC[C@]2(C(=O)OCc3ccccc3Br)CC[C@]3(C)C(=CC[C@@H]4[C@@]5(C)CC[C@H](O)[C@@](C)(CO)[C@@H]5CC[C@]43C)[C@@H]2C1 | 14.3 | 7.8 | 10.9 | 14.3 | 13.2 | 12.7 |
| CC1(C)CC[C@]2(C(=O)OCCC3OCCCO3)CC[C@]3(C)C(=CC[C@@H]4[C@@]5(C)CC[C@H](O)[C@@](C)(CO)[C@@H]5CC[C@]43C)[C@@H]2C1 | 15 | 13.1 | 11.1 | 13.4 | 13.1 | 12.7 |
| CC1(C)CC[C@]2(C(=O)OCc3ccc([N+](=O)[O-])cc3)CC[C@]3(C)C(=CC[C@@H]4[C@@]5(C)CC[C@H](O)[C@@](C)(CO)[C@@H]5CC[C@]43C)[C@@H]2C1 | 7.8 | 6.1 | 8.4 | 7.8 | 6.5 | 7.8 |
| C#CCNC(=O)[C@]12CCC(C)(C)C[C@H]1C1=CC[C@@H]3[C@@]4(C)CC[C@H](O)[C@@](C)(CO)[C@@H]4CC[C@@]3(C)[C@]1(C)CC2 | 14.8 | 22.1 | 21.6 | 17.3 | 16.8 | 17 |
| CC1(C)CC[C@]2(C(=O)On3nnc4ccccc43)CC[C@]3(C)C(=CC[C@@H]4[C@@]5(C)CC[C@H](O)[C@@](C)(CO)[C@@H]5CC[C@]43C)[C@@H]2C1 | 8.8 | 9.5 | 8.6 | 11.2 | 9.5 | 7.7 |
| COc1cc(COC(=O)[C@]23CCC(C)(C)C[C@H]2C2=CC[C@@H]4[C@@]5(C)CC[C@H](O)[C@@](C)(CO)[C@@H]5CC[C@@]4(C)[C@]2(C)CC3)cc(OC)c1 | 13.5 | 12.8 | 12.7 | 14 | 14 | 13.4 |

— ChEMBL document CHEMBL3632609, “Hederagenin as a triterpene template for the development of new antitumor compounds” (Eur J Med Chem, 2015)
